Data taken from BindingDB's records for doi:10.1021/jm030110r (Pharmaceutical Research Institute, 2003).

Molecular target: Proto-oncogene tyrosine-protein kinase Src (Rattus norvegicus, UniProt Q9WUD9)
Assay: Inhibition of v-Src tyrosine kinase autophosphorylation in SR3Y1 cells after 15 hr
Summary of the method: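 SR-3Y1 cells exposed to drug 15 h, lysed on ice 20 min in Tris pH 7.5 RIPA-type buffer with protease inhibitors and 1 mM vanadate. Equal-protein lysates run on SDS-PAGE, blotted with anti-phosphotyrosine antibody, HRP secondary, ECL detection. IC50 = concentration halving tyrosine phosphorylation.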

Sequence of Proto-oncogene tyrosine-protein kinase Src (Q9WUD9 2-536 limits assumed): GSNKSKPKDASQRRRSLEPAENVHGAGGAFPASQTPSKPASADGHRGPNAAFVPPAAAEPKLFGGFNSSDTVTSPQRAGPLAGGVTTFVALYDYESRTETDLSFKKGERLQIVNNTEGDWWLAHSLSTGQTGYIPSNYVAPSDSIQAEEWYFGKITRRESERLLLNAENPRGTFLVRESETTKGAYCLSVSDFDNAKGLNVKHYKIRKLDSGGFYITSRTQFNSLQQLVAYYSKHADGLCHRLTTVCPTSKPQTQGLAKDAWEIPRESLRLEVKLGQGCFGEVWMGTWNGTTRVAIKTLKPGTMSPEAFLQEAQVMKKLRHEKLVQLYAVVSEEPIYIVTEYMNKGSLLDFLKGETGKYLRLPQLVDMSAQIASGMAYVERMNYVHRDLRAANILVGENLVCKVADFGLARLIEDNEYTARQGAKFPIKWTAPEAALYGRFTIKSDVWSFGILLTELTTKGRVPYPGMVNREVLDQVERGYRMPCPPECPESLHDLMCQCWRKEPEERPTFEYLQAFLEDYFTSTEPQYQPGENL

SMILES: C[C@@H]1C[C@H]2O[C@@H]2\C=C/C=C/C(=N\OCC(=O)N2CCN(C)CC2)Cc2c(Cl)c(O)cc(O)c2C(=O)O1 [16-Chloro-17,19-dihydroxy-4-methyl-3,7-dioxa-tricyclo[13.4.0.0*6,8*]nonadeca-1(19),9,11,15,17-pentaene-2,13-dione 13-{O-[2-(4-methyl-piperazin-1-yl)-2-oxo-ethyl]-oxime}]
- IC50: 0.013 µM
